Source: ChEMBL document CHEMBL1153507, “Synthesis, DNA intercalation and 3D QSAR analysis of cis-2,4,5-trisubstituted-1,3-dithiolanes as a novel class of antitumor agents” (2009)
Calls of active or inactive are those of the source. No cut-off for these calls is given here.

Columns and labels:
CCRF S-180 [1] = experiment: Antitumor activity against mouse S180 cells implanted in ICR mouse assessed as tumor weight at 44.64 umol/kg/day, ip administered for 7 consecutive days after 24 hrs of tumor implantation measured after 24 hrs post dose; format: functional
How it was run: (§1)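 Male ICR mice aged 10–12 weeks, housed at 21 °C on a natural light cycle, carried S180 tumors. 24 h after implantation they were randomized into groups of 10. Daily ip dosing in 0.2 ml normal saline for 7 days: test agents 44.64 µmol/kg/day, cytarabine 89.28 µmol/kg/day, saline as negative control. Mice were killed 24 h after the last dose and tumors weighed. Inhibition = (control − treated)/control tumor weight. Mean ± SD.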

Calf thymus DNA [2] = experiment: Binding affinity to calf thymus DNA by spectroscopy; format: nucleic-acid assay; settings: Bos taurus
How it was run: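 UV-vis titration of calf thymus DNA (10 µM final) in PBS, pH 7.4. Compound from a 10 mM PBS stock was added in sequential aliquots to final 4–40 µM, and spectra were recorded after each addition. Compounds were transparent at 200–360 nm.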

Calf thymus DNA [3] = experiment: Binding affinity to calf thymus DNA by circular diachromic assay; format: nucleic-acid assay; settings: Bos taurus
Calf thymus DNA [4] = experiment: Binding affinity to calf thymus DNA assessed as hyperchromic effect by UV-vis spectrophotometry; settings: Bos taurus
CCRF S-180 [5] = experiment: Antitumor activity against mouse S180 cells xenografted in ip dosed ICR mouse assessed as inhibition of tumor weight administered for 7 consecutive days after 24 of hrs tumor implantation measured after 24 hrs post dose; format: functional, organism-based; how it was run: as §1
CCRF S-180 [6] = experiment: Antitumor activity against mouse S180 cells implanted in ICR mouse assessed as tumor weight at 89.28 umol/kg/day, ip administered for 7 consecutive days after 24 hrs of tumor implantation measured after 24 hrs post dose; format: functional; how it was run: as §1

| Activity (Calf thymus DNA [2]) | Activity (Calf thymus DNA [3]) | Activity (Calf thymus DNA [4]) | SMILES | Activity (CCRF S-180 [1]) [g] | inhibition (CCRF S-180 [5]) | Activity (CCRF S-180 [6]) [g] |
| --- | --- | --- | --- | --- | --- | --- |
| Active | Active | Active | C[C@H](N)C(=O)OC[C@@H]1S[C@H](CC=O)S[C@@H]1COC(=O)[C@H](C)N | 1.213 |  |  |
| Active | Active | Active | N[C@@H](CCC(=O)O)C(=O)OC[C@@H]1S[C@H](CC=O)S[C@@H]1COC(=O)[C@@H](N)CCC(=O)O | 1.051 |  |  |
| Active | Active | Active | N[C@@H](Cc1ccc(O)cc1)C(=O)OC[C@@H]1S[C@H](CC=O)S[C@@H]1COC(=O)[C@@H](N)Cc1ccc(O)cc1 | 0.529 | Dose-dependent effect |  |
| Active | Active | Active | CC(C)[C@H](N)C(=O)OC[C@@H]1S[C@H](CC=O)S[C@@H]1COC(=O)[C@@H](N)C(C)C (mixture of isomers) | 1.114 |  |  |
| Active | Active | Active | CSCC[C@H](N)C(=O)OC[C@@H]1S[C@H](CC=O)S[C@@H]1COC(=O)[C@@H](N)CCSC | 1.139 |  |  |
| Active | Active | Active | N[C@@H](CO)C(=O)OC[C@@H]1S[C@H](CC=O)S[C@@H]1COC(=O)[C@@H](N)CO | 1.493 |  |  |
| Active | Active | Active | NCCCC[C@H](N)C(=O)OC[C@@H]1S[C@H](CC=O)S[C@@H]1COC(=O)[C@@H](N)CCCCN | 0.989 |  |  |
| Active | Active | Active | NC(=O)C[C@H](N)C(=O)OC[C@@H]1S[C@H](CC=O)S[C@@H]1COC(=O)[C@@H](N)CC(N)=O | 0.855 |  |  |

Second part, the compound before the results:

| SMILES | Activity (Calf thymus DNA [2]) | Activity (Calf thymus DNA [3]) | Activity (Calf thymus DNA [4]) | Activity (CCRF S-180 [1]) [g] | inhibition (CCRF S-180 [5]) | Activity (CCRF S-180 [6]) [g] |
| --- | --- | --- | --- | --- | --- | --- |
| NC(=O)CC[C@H](N)C(=O)OC[C@@H]1S[C@H](CC=O)S[C@@H]1COC(=O)[C@@H](N)CCC(N)=O | Active | Active | Active | 1.061 |  |  |
| CC[C@H](C)[C@H](N)C(=O)OC[C@@H]1S[C@H](CC=O)S[C@@H]1COC(=O)[C@@H](N)[C@@H](C)CC | Active | Active | Active | 1.064 |  |  |
| O=CC[C@H]1S[C@@H](COC(=O)[C@@H]2CCCN2)[C@@H](COC(=O)[C@@H]2CCCN2)S1 | Active | Active | Active | 1.446 |  |  |
| C[C@@H](O)[C@H](N)C(=O)OC[C@@H]1S[C@H](CC=O)S[C@@H]1COC(=O)[C@@H](N)[C@@H](C)O | Active | Active | Active | 1.087 |  |  |
| N[C@@H](Cc1c[nH]c2ccccc12)C(=O)OC[C@@H]1S[C@H](CC=O)S[C@@H]1COC(=O)[C@@H](N)Cc1c[nH]c2ccccc12 | Active | Active | Active | 0.954 |  |  |
| N[C@@H](Cc1ccccc1)C(=O)OC[C@@H]1S[C@H](CC=O)S[C@@H]1COC(=O)[C@@H](N)Cc1ccccc1 | Active | Active | Active | 0.693 | Dose-dependent effect |  |
| CC(C)C[C@H](N)C(=O)OC[C@@H]1S[C@H](CC=O)S[C@@H]1COC(=O)[C@@H](N)CC(C)C | Active | Active | Active | 1.296 |  |  |
| N[C@@H](Cc1c[nH]cn1)C(=O)OC[C@@H]1S[C@H](CC=O)S[C@@H]1COC(=O)[C@@H](N)Cc1c[nH]cn1 | Active | Active | Active | 1.076 |  |  |
| Nc1ccn([C@@H]2O[C@H](CO)[C@@H](O)[C@@H]2O)c(=O)n1 [CYTARABINE] |  |  |  |  |  | 0.582 |
| N=C(N)NCCC[C@H](N)C(=O)OC[C@@H]1S[C@H](CC=O)S[C@@H]1COC(=O)[C@@H](N)CCCNC(=N)N | Active | Active | Active | 0.778 |  |  |
| NCC(=O)OC[C@@H]1S[C@H](CC=O)S[C@@H]1COC(=O)CN | Active | Active | Active | 0.723 | Dose-dependent effect |  |
